Screening results from PubChem BioAssay.
In the library only some 2.3% were active in any assay of this set; here they are far more common.
OXTR agonist: human OXTR agonists, primary screen, fluorescence, CHO-OTR cells, Fluo-8 calcium | Oxytocin receptor (Homo sapiens), P30559 | Fluo-8 calcium fluorescence; normalized: DMSO 0%, oxytocin 100% | activation, % at 3 µM | hit rate 0.32% among 320,000 | AID 2435, 2010;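 active means activation above the mean of all tested compounds plus 3 SD, cutoff set per screening run, cut at about 20% in these data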;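 further: peak over basal fluorescence ratio from a 100 s FLIPR kinetic read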
TAAR1 ag: human TAAR1 agonists, primary screen, Fluo-8 calcium fluorescence, CHO RD-HGA16 cells. vehicle wells 0%, saturating PEA agonist 100%. AID 624467, 2012. hit rate 0.99% among 360,000. Trace amine-associated receptor 1 (Homo sapiens), Q96RJ0. activation, % at 3 µM;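 active means activation above the mean activation of all test compounds in the run plus 3 SD, cut at about 38% in these data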
Target sequence (Q96RJ0 whole entry, looked up): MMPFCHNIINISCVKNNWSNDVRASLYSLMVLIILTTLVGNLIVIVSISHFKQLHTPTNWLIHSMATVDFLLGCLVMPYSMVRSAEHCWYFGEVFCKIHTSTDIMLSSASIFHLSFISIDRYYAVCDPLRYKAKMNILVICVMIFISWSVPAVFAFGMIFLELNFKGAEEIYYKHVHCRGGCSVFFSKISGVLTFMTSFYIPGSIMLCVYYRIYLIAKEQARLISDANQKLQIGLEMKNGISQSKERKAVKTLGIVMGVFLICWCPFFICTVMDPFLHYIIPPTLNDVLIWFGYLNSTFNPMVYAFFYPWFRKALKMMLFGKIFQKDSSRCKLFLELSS
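System: CHO RD-HGA16 cells carrying human TAAR1 plus Gα16; Incubation: 17-24 h seeding, 75 min 37 °C dye, 30 min RT; Measured by: Fluo-8 fluorescence, 5 s baseline then 140 s kinetic read; Control set: DMSO and PEA EC100; Replication: single well for each compound.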
TAAR1 antagonist: human TAAR1 antagonists, primary screen, Fluo-8 calcium fluorescence, CHO RD-HGA16 cells; AID 624466, 2012; antagonist; Trace amine-associated receptor 1 (Homo sapiens), Q96RJ0; hit rate 1.5% among 360,000; inhibition, % at 3 µM;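 active means inhibition above a per-plate cutoff, the mean inhibition of test compounds on that plate plus 3 SD, cut at about 49% in these data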;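 further: 0% = DMSO plus EC80 beta-PEA response and 100% = DMSO alone without agonist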
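System: RD-HGA16 CHO cells with stable hTAAR1 and Gα16 | Probe or stimulus: EC80 β-phenethylamine stimulus | Dosing: 3 µM, single point | Times: Dye loading 75 min at 37 °C, then 30 min room temperature | Measured by: Fluo-8 calcium-sensitive fluorescence | Read-out basis: % inhibition of agonist calcium response | Replicates: n of 1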
V1R ag counter: agonists of human V1a receptor, primary screen, counter-screen for OXTR agonist project, fluorescence, CHO-V1R cells; hit rate 0.25% among 320,000; activation, % at 3 µM; Fluo-8 calcium fluorescence, agonist mode; 0% DMSO, 100% 3 nM vasopressin; Vasopressin V1a receptor (Homo sapiens), P37288;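 active means activation above the mean activation of all tested compounds plus 3 SD, per screening run, cut at about 20% in these data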;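 further: signal is peak over basal fluorescence ratio across a 100 second FLIPR read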
OXTR potentiator: human OXTR potentiators, primary screen, fluorescence, CHO-OTR cells, Fluo-8 calcium; Oxytocin receptor (Homo sapiens), P30559; Fluo-8 calcium fluorescence, potentiator mode; 0% = oxytocin EC15, 100% = EC100; activation, % at 3 µM; hit rate 0.061% among 320,000; AID 2445, 2010;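 active means activation above that plate's cutoff, the mean activation of tested compounds plus 3 SD, cut at about 6.6% in these data, passing the limit was not always enough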;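 further: 100% uses oxytocin at 75 nM as the full agonist control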
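Assay system: CHO cell line stably expressing human OTR. Reagent: EC15 oxytocin agonist. Dosing: single dose, 3.0 µM nominal final compound concentration. Timing: compound 6 min at room temperature before oxytocin, 100 s read. Signal: kinetic Fluo-8 calcium fluorescence. Controls: oxytocin EC15 low and EC100 high.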
* = called active by the depositor; . = no result given.

SMILES	OXTR agonist	TAAR1 ag	TAAR1 antagonist	V1R ag counter	OXTR potentiator
CCOC(=O)C1=CCN(S(=O)(=O)c2ccc(F)cc2)C1c1ccc(Cl)cc1 (stereo not drawn)	.	0	22	.	.
O=C(Nc1nnc(SCc2ccc(F)cc2)s1)C1CC(=O)N(c2ccc3c(c2)OCCO3)C1 (stereo not drawn)	0	38*	-4	1	-8
CCOC(=O)c1c(C)[nH]c(C)c1C(=O)CSc1nc2ccccc2n1CCOC	0	2	-5	1	-6
COc1cc2oc3ccc(C#Cc4ccccn4)cc3c(=O)c2cc1OC	0	10	5	1	-6
O=C(NNc1c2ccccc2nc2ccccc12)c1ccc(O)cc1	-1	4	17	-1	-12
Cc1ccccc1OCC(O)CN (stereo not drawn)	0	38*	-17	2	3
Cn1cnc([N+](=O)[O-])c1S(=O)(=O)Oc1ccc(Cl)cc1	.	8	16	.	.
Cc1ccccc1CN1C(=O)[C@@H]2Cc3c([nH]c4ccccc34)C(C)(C)N2C1=O	5	22	28	5	-6
COc1ccc(CCNc2nc(C)nc3c2oc2ccccc23)cc1OC	13	13	49*	10	-8
Cc1cccc(/C=N/NC(=O)c2ccc(F)cc2)n1	0	0	-1	-2	-2
COc1ccc(N2CCN(C(=O)C3CCN(S(=O)(=O)c4ccc5c(c4)CC(C)N5C(=O)C4CC4)CC3)CC2)cc1 (stereo not drawn)	.	7	21	.	.
COc1cccc(CNC(=O)c2ccc(S(=O)(=O)N3CCCCC3)cc2)c1	.	9	51*	.	.
CCOc1ccc(S(=O)(=O)NCCC(=O)NCCCSc2ccccc2)cc1	0	1	-4	4	-19
COc1cc(/C=C/C(=O)N2CCCc3ccccc32)cc(OC)c1OC	-2	10	52*	0	-7
O=C(CSc1nn(-c2ccccc2)c(=S)s1)Nn1cnnc1	-1	11	-13	0	-11
COc1ccc(C(C)(C)C)cc1NC(=O)C1CC(=O)N(C2CCCC2)C1 (stereo not drawn)	0	3	-1	0	0
Cc1ccccc1C(=O)N1CCN(c2ccc(NC(=O)CSc3ccc(Cl)cc3)cc2)CC1	13	14	53*	11	-8
CC(=O)Nc1cc(-c2ccc(F)cc2)cn2c(-c3ccc(F)c(Cl)c3)cnc12	.	0	25	.	.
Cc1ccc(O)c(C(=O)c2cc(C(=O)NCCc3ccccc3)c(=O)n(CCc3ccccc3)c2)c1	-2	4	58*	0	-9
CCCCNc1c(-c2ccc(SC(C)CC)c(OC)c2)nc2ccc(Cl)cn12 (stereo not drawn)	-2	0	62*	-1	-7
CC(C)(C)c1cc(O)c(C(C)(C)C)cc1O	71*	.	.	48*	-26
CC(C)Oc1cccc(C(=O)C2CCCN(S(=O)(=O)C(C)C)C2)c1 (stereo not drawn)	-1	2	-3	2	-10
S=C(SCc1cc(Cl)cc2c1OCOC2)N1CCSCC1	.	5	-20	.	.
CCc1cc(Cn2nc(-c3ccccc3)cc2C(=O)NCc2cccs2)on1	2	11	63*	3	-16
O=C(CCc1nc(-c2ccccc2F)no1)Nc1ccc(Oc2ccccc2)cc1	5	12	54*	7	-22
SMILES	OXTR agonist	TAAR1 ag	TAAR1 antagonist	V1R ag counter	OXTR potentiator
CCc1ccc(NC(=O)N2CCC(c3ccccc3)C2)cc1 (stereo not drawn)	0	0	-12	-1	1
COc1ccc(CCNC(=O)CCN2C(=O)[C@@H]3Cc4ccccc4CN3C2=O)cc1OC	5	16	50*	4	-13
CCOc1ccccc1N1CCN(C(=O)CSc2ccc3c(c2)OCCO3)CC1	3	15	51*	4	-7
O=C(/C=C/c1ccc(Cl)c([N+](=O)[O-])c1)Nc1cccc(NC(=O)c2ccco2)c1	2	17	69*	1	-16
Cc1ccc(C)c(S(=O)(=O)N2CCN(C(=O)C3CCN(c4ncnc5sc(C)c(C)c45)CC3)CC2)c1	-1	5	59*	2	-15
CSc1ccc(CN(C)C(=O)c2cc(S(=O)(=O)NCc3ccccc3)ccc2C)cc1	5	5	49*	7	-18
COc1cc(N2CCCC2)c(OC)cc1/C=C(/C#N)c1cccc(F)c1	21*	.	.	21*	-12
Nc1nc(-c2ccccc2)cn1N	0	11	7	0	-12
C=CCn1c2ccccc2c2nn(C)c(=S)nc21	-2	0	2	-3	-1
COc1cc(/C=C/C(=O)NCCc2ccc(S(N)(=O)=O)cc2)ccc1OCC#N	1	0	-7	0	-2
Cc1ccc([C@H]2C[C@@H](O)[C@H](n3cc(C4CC4)nn3)CN2Cc2cccs2)cc1	.	3	-30	.	.
Cc1nn(-c2ccccc2)c(C)c1NC(=O)COC(=O)c1cc(Br)ccc1O	0	18	61*	0	-8
O=C(N/N=C/c1sc(N2CCOCC2)nc1-c1ccccc1)c1cccc(S(=O)(=O)N2CCCC2)c1	4	14	52*	3	5
OCCNc1nc(Nc2ccccc2)nc(Nc2ccccc2)n1	-2	13	-13	0	-15
COc1ccc(C(=O)Nc2ccc(Cl)c(S(=O)(=O)N3CCOCC3)c2)cc1	8	21	61*	10	-10
CCOC(=O)C(=O)NC1CC=CCC1c1ccc2c(c1)OCO2 (stereo not drawn)	.	2	-3	.	.
COC(=O)C1=CN(c2ccc(OC)cc2)C(N)=C(C#N)C1c1ccc(OC)cc1 (stereo not drawn)	.	2	8	.	.
CN1CCN(C(=O)Nc2cccc3ccccc23)CC1	0	1	3	1	2
CCOC(=O)N1CCN(C(=O)C2CCN(C(=O)c3ccccc3C)CC2)CC1	.	66*	18	.	.
O=C(Nc1cccc(O)c1)c1ccc(NC(=O)c2cccs2)cc1	0	8	52*	0	-8
Cc1ccc(CNC(=O)c2oc3ccc(S(=O)(=O)N4CCC5(CC4)OCCO5)cc3c2C)cc1	-1	13	57*	2	-12
COc1ccc(N2CCN(CCNC(=O)Nc3ccc(C)c(Cl)c3)CC2)cc1	18	27	38	12	-19
